LANA-H2A inh – blocks KSHV LANA binding to histone H2A/H2B. inhibition, % (no concentration beside the values). AID 2629. cell-free LANA-H2A/H2B peptide, fluorescence polarization. hit rate 0.6% among 320,000. Q9QR71; in the data active = inhibition mostly above about 10%, no sharp cut-off; inactive = mostly below about 6.7%
Arr AP2 block – blocks beta-arrestin peptide binding to AP2 adaptin; FITC-arrestin peptide / GST-AP2 beads, flow cytometry; AP2 beta2 appendage carries R879A mutation; inhibition, % at 10 µM; hit rate 0.31% among 340,000;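 active = inhibition above a set limit, near 3 SD of compounds lacking own fluorescence, cut at about 54% in these data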;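 note: plate controls were DMSO wells for no effect and 5 µM unlabelled arrestin peptide for full effect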
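System: GST-AP2 R879A bound to glutathione beads, E. coli-expressed. Also added: 50 nM FITC-arrestin peptide. Schedule: compound with beads 12 min RT, then probe 1 h RT. Signal: bead flow cytometry, FITC channel. Read-out basis: percent response.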
T cell HTS – T cell immune modulators affecting CD8 T cell-vesicle binding; hit rate 0.068% among 330,000; response (vesicle binding), % at 7 µM; AID 2052; 2C CD8+ T cell-vesicle binding, flow cytometry; active compounds read low;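 active = response, share of CD8 T cells binding vesicles, and their 90th percentile fluorescence all below set limits, cut at about 80% in these data, passing the limit was not always enough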;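 note: values below 100% mean blocked vesicle binding to the CD8+ T cells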
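Test system: purified 2C TCR transgenic mouse naive CD8+ T cells. Probe or stimulus: QL9-peptide-loaded Drosophila micro-vesicles bearing Ld, ICAM-1 and B7-1. Incubation: binding step 1.5 h, 37 °C, antibody labelling 20 min, ice. Measured by: flow cytometry of vesicle-bound cells.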
HDAC3 inhib – human HDAC3 inhibition; inhibition, % at 8.3 µM; hit rate 0.15% among 320,000; O15379; recombinant HDAC3, fluorogenic peptide/trypsin coupled, fluorescence; AID 2718; in the data active = inhibition above about 26%, passing the limit was not always enough; inconclusive = no clear call, values can overlap the other calls
Target sequence (O15379 whole entry, looked up): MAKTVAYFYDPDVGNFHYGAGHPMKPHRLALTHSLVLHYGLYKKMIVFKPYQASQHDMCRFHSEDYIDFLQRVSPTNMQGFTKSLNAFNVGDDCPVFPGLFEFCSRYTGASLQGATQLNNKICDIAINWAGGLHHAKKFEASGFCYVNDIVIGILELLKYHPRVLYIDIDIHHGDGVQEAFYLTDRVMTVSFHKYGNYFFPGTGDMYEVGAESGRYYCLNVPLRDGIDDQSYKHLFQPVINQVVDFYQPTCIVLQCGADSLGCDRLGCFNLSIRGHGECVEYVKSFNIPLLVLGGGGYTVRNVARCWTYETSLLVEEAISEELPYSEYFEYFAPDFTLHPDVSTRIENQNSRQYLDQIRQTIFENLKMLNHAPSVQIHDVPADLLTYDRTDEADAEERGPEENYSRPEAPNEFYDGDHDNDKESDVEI
Pemphigus Ab inh – human desmoglein-3 autoantibody binding inhibition | P32926 | DSG3-coupled beads, scFv-anti-DSG3-GFP binding, flow cytometry; active compounds read low | binding (percent of control), % at 10 µM | hit rate 0.48% among 310,000 | AID 588358;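 active = binding more than 3 SD below its plate's average and above zero; inconclusive = below that plate limit but binding exactly zero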;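 note: hits lower antibody fragment binding to DSG3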
* = called active by the depositor. Only some compounds are listed: those with a hit (about 1.5% of all), similar ones and a draw of the others.

Screening CCOC(=O)C1(CCc2ccccc2)CCN(Cc2ccc3c(c2)OCCO3)CC1 returned LANA-H2A inh -1, Arr AP2 block 4, T cell HTS 227, HDAC3 inhib 14 and Pemphigus Ab inh 105.
`O=C(CCC(=O)N1C[C@H]2C[C@@H](C1)c1cccc(=O)n1C2)NCc1ccccc1` gave LANA-H2A inh 4, Arr AP2 block -7, T cell HTS 284, HDAC3 inhib 0 and Pemphigus Ab inh 92.
OC(c1ccc(F)cc1)C(c1ccccc1)N1CCOCC1 (configuration not stated) was read as LANA-H2A inh 5, Arr AP2 block 27, T cell HTS 390, HDAC3 inhib 5 and Pemphigus Ab inh 23*.
`Cc1ccc(-n2c(O)c(C=NCCCn3ccnc3)c(=O)[nH]c2=O)cc1` gave LANA-H2A inh 13*, Arr AP2 block -9, T cell HTS 173, HDAC3 inhib -6 and Pemphigus Ab inh 108.
`COC(=O)C1=C(c2ccc(S(C)(=O)=O)cc2)C[C@@H]2CC[C@H]1N2C(=O)NCc1cccc2ccccc12` gave LANA-H2A inh 0, Arr AP2 block -2, T cell HTS 426, HDAC3 inhib -14 and Pemphigus Ab inh 104.
Screening O=[N+]([O-])c1ccc(Cl)c(Cl)c1Cl returned LANA-H2A inh 24*, Arr AP2 block 8, T cell HTS 585, HDAC3 inhib -1 and Pemphigus Ab inh 101.
`O=c1[nH]cnc2nc(-c3ccc(N(CCCl)CCCl)cc3)[nH]c12` gave Arr AP2 block -2 and Pemphigus Ab inh 106.
For CCC1CN1P(=O)(N1CCCC1)N1CC1CC (configuration not stated) the results were Arr AP2 block -7 and Pemphigus Ab inh 89.
`CC1CC(C)CN(C(=O)COC(=O)c2cn(C)c3ccccc23)C1` (configuration not stated) gave LANA-H2A inh 0, Arr AP2 block 31, T cell HTS 264, HDAC3 inhib 13 and Pemphigus Ab inh 101.
Screening CCOC(=O)Cc1csc(NC(=O)c2c(O)c3ccccc3n(CCC(C)C)c2=O)n1 returned LANA-H2A inh 15*, Arr AP2 block -1, T cell HTS 727, HDAC3 inhib 2 and Pemphigus Ab inh 86.
`Cc1c(NS(=O)(=O)c2ccccc2)ccc([N+](=O)[O-])c1Cl` gave Arr AP2 block -4 and Pemphigus Ab inh 94.
Cn1cccc1/C=C1/C(=O)NC(=O)N(Cc2ccc(F)cc2)C1=O was read as LANA-H2A inh 0, Arr AP2 block -1, T cell HTS 100, HDAC3 inhib 2 and Pemphigus Ab inh 93.
Screening CC(C(=O)c1c[nH]c2ccccc12)N1CCSCC1 (configuration not stated) returned LANA-H2A inh 23*, Arr AP2 block -1, T cell HTS 270, HDAC3 inhib -5 and Pemphigus Ab inh 114.
`COc1ccc(-n2c(O)c(C=NCCCn3ccnc3)c(=O)[nH]c2=O)cc1` gave LANA-H2A inh 2, Arr AP2 block -3, T cell HTS 159, HDAC3 inhib 1 and Pemphigus Ab inh inconclusive.
For CCCOc1ccc(C(C)=O)cc1Cc1c(O)[nH]c(=S)[nH]c1=O the results were LANA-H2A inh 16*, Arr AP2 block 5, T cell HTS 340, HDAC3 inhib -6 and Pemphigus Ab inh 94.
Screening CN(C)c1ccc(C=C2C(=O)NC(=O)NC2=O)cc1[N+](=O)[O-] returned LANA-H2A inh 4, Arr AP2 block 5, T cell HTS 448, HDAC3 inhib -8 and Pemphigus Ab inh 98.
Cn1cccc1/C=C1/C(=O)NC(=S)N(Cc2ccc(F)cc2)C1=O was read as LANA-H2A inh 7, Arr AP2 block 11, T cell HTS 291, HDAC3 inhib 2 and Pemphigus Ab inh 70*.
For CC(=O)CCC(C)=O the results were LANA-H2A inh active, Arr AP2 block 18, T cell HTS 328, HDAC3 inhib 2 and Pemphigus Ab inh 100.
For CN(C(=O)Cc1ccc(Cl)c(Cl)c1)C(CN1CCCC1)c1cccc(OCC(=O)O)c1 (configuration not stated) the results were LANA-H2A inh -6, Arr AP2 block 8, T cell HTS 574, HDAC3 inhib -1 and Pemphigus Ab inh 95.
Screening C#CC1(OC(=O)c2ccccc2)CC(C)N(C)CC1C (configuration not stated) returned LANA-H2A inh -6, Arr AP2 block -8, T cell HTS 198, HDAC3 inhib 14 and Pemphigus Ab inh 114.
